The source made the active and inactive calls. The calls are words filed in the database; no cut-off is given here.
Key:
[1] = test system: Influenza A virus (A/California/04/2009(H1N1)); experiment: Inhibition of Influenza A (A/California/04/2009) (H1N1) clinical isolate N-terminal truncated PA endonuclease at 500 nM using 5'-FAM/3-TAMRA quencer labeled 17-mer ssDNA-oligo as substrate measured over 45 mins by FRET assay relative to control
[2] = molecular target: T1, Arginase-1 (Homo sapiens) (UniProt P05089); experiment: Inhibition of full length human arginase 1 expressed in Escherichia coli BL21(DE3) at 200 uM using unlabeled L-arginine/L-[guanidino-14C]arginine as substrate after 5 mins by liquid scintillation counting method relative to control
T1 sequence (whole entry): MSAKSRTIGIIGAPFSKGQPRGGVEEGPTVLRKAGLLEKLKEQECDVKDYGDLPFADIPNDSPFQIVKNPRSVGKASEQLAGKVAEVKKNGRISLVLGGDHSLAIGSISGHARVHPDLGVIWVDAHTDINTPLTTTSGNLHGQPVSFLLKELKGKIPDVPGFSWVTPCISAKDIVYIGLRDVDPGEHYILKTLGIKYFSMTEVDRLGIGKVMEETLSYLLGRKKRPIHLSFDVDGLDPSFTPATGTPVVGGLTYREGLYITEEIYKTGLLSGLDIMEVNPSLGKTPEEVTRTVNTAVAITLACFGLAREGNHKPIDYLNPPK
Procedure, shortened: (§1)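 Single-concentration cross-inhibition screen, final inhibitor 200 μM, percent inhibition relative to positive and negative controls; run per literature protocols (Arg1, MetAP1 Mn2+ isoform, NDM-1).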

Bacteria = experiment: Inhibition of bacterial NDM1 at 200 uM using chromacef as substrate preincubated for 10 mins followed by substrate addition; procedure, shortened: as §1
[3] = Inhibition of Influenza A (A/California/04/2009) (H1N1) clinical isolate N-terminal truncated PA endonuclease using 5'-FAM/3-TAMRA quencer labeled 17-mer ssDNA-oligo as substrate measured over 45 mins by FRET assay; parameters: species or system Influenza A virus (A/California/04/2009(H1N1))
Procedure, shortened: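 Cleavage of a 5'-FAM/3'-TAMRA 17-mer ssDNA substrate (200 nM) by influenza PA endonuclease (4 nM) in 20 mM Tris, 150 mM NaCl, 2 mM MnCl2, 10 mM β-mercaptoethanol, 0.2% Triton-X100, pH 8.0.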

[4] = test system: Influenza A virus (A/California/04/2009(H1N1)); experiment: Inhibition of Influenza A (A/California/04/2009) (H1N1) clinical isolate N-terminal truncated PA endonuclease at 500 nM using 5'-FAM/3-TAMRA quencer labeled 17-mer ssDNA-oligo as substrate measured over 45 mins in presence of up to 25 mM metal ions by FRET assay relative to control
[5] = molecular target: 72 kDa type IV collagenase (Homo sapiens) (UniProt P08253); experiment: Inhibition of recombinant human MMP2 at 200 uM using Mca-Pro-Leu-Gly-Leu-Dpa-Ala-Arg-NH2.AcOH as substrate preincubated for 30 mins followed by substrate addition and measured every min for 20 mins by fluorescence assay
[6] = molecular target: Carbonic anhydrase 2 (Homo sapiens) (UniProt P00918); experiment: Inhibition of human carbonic anhydrase 2 at 200 uM using p-nitrophenyl acetate as substrate preincubated for 15 mins followed by substrate addition and measured every 1 min for 20 mins
Procedure, shortened: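 Single-point screen at 200 μM, percent inhibition relative to positive and negative controls, following literature protocols.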

[7] = molecular target: Lactoylglutathione lyase (Homo sapiens) (UniProt Q04760); experiment: Inhibition of human glyoxalase 1 at 200 uM relative to control
[8] = molecular target: Human immunodeficiency virus type 1 integrase (Human immunodeficiency virus 1) (UniProt Q7ZJM1); experiment: Inhibition of recombinant HIV1 integrase strand transfer activity at 200 uM using 5'-end [32P]-labeled oligonucleotide substrate after 60 mins by densitometric analysis relative to control
[9] = molecular target: Human immunodeficiency virus type 1 integrase (Human immunodeficiency virus 1) (UniProt Q7ZJM1); experiment: Inhibition of recombinant HIV1 integrase 3'-processing activity at 200 uM using 5'-end [32P]-labeled oligonucleotide substrate after 60 mins by densitometric analysis relative to control
[10] = molecular target: T2, Protein deacetylase HDAC6 (Homo sapiens) (UniProt Q9UBN7); experiment: Inhibition of N-terminal GST-tagged recombinant full length human HDAC6 expressed in baculovirus infected Sf9 insect cells at 200 uM using HDAC substrate 3 after 30 mins by fluorescence assay relative to control
T2 sequence (whole entry): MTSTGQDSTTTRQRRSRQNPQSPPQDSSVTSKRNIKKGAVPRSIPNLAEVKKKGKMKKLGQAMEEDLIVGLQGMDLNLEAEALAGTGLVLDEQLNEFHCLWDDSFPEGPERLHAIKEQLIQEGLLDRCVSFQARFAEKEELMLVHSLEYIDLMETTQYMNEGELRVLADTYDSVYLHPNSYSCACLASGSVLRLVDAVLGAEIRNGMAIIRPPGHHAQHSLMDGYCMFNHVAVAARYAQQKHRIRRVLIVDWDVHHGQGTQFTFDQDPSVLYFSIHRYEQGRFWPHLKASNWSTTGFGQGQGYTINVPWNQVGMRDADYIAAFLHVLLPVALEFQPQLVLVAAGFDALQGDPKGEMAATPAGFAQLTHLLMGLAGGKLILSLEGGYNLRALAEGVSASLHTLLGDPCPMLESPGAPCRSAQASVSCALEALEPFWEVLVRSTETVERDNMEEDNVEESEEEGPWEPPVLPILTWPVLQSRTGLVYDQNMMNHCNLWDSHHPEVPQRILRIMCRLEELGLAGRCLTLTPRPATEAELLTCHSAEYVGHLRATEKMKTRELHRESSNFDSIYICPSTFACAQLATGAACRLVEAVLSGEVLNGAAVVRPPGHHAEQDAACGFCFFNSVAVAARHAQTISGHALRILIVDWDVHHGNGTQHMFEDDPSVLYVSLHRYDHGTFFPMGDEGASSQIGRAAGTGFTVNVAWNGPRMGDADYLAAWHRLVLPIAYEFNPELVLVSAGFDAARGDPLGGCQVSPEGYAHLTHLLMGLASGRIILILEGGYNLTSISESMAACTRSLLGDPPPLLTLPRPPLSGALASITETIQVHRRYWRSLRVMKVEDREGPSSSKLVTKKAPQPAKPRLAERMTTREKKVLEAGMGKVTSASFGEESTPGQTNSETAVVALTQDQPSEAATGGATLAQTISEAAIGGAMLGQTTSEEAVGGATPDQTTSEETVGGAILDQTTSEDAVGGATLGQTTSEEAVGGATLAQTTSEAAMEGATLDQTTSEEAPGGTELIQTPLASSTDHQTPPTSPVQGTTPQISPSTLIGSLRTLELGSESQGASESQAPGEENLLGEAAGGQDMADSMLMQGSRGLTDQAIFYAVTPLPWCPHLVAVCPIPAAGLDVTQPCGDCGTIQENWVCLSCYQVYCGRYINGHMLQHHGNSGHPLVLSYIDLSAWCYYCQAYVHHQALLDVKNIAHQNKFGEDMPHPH

Sequence of Human immunodeficiency virus type 1 integrase (Human immunodeficiency virus 1) (Q7ZJM1 as listed by the source): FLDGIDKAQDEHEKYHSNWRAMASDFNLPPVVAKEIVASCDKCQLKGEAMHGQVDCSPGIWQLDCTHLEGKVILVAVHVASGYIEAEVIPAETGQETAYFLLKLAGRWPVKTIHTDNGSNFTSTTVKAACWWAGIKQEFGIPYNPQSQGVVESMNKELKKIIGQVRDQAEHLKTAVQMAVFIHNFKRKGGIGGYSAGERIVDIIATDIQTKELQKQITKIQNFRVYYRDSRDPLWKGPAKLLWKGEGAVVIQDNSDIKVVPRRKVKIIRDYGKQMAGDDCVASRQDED
Sequence of 72 kDa type IV collagenase (Homo sapiens) (P08253 110-660 limits assumed): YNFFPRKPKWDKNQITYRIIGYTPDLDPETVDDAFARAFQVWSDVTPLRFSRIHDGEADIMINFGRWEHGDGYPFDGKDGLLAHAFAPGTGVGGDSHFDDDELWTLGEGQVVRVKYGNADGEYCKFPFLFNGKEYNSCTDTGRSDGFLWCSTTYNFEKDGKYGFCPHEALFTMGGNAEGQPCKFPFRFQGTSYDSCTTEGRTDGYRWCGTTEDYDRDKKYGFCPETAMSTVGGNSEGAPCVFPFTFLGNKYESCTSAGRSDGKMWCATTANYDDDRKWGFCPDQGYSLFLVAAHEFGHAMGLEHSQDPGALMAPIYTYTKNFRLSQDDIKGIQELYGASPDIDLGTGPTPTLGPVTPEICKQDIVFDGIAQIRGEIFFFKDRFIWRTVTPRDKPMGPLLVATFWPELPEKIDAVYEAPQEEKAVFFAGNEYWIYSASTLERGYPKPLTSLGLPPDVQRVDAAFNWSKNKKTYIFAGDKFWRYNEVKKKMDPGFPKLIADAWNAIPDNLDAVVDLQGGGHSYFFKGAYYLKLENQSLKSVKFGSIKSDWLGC
Sequence of Lactoylglutathione lyase (Homo sapiens) (Q04760 2-184 limits assumed): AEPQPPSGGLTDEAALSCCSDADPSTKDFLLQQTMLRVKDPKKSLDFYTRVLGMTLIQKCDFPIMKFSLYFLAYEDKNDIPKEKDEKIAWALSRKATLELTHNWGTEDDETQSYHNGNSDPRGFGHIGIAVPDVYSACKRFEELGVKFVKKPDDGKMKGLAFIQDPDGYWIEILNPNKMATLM

SMILES	inhibition [1] [%]	inhibition [2] [%]	inhibition (Bacteria) [%]	also measured
Cc1cc(=O)c(O)c(-c2ncco2)o1	88	0	8	–
O=C(O)c1cccc(C(=O)O)n1 [DIPICOLINIC ACID]	–	–	–	IC50 [3]: > 500000 nM; pIC50 [3]: < 3.3
O=C1c2c(O)cccc2Cc2cccc(O)c21	18	41	6	–
Cc1occ(O)c(=O)c1C(=O)O	21	5	15	–
Cc1cc(=S)c(O)c(C(=O)O)o1	46	9	84	–
Cc1cc(=O)c(O)c(C(=O)O)[nH]1	97	24	6	inhibition [4]: Active
O=C(O)c1cccc(=O)n1O	9	2	25	–
Cc1nc(-c2[nH]ccc(=O)c2O)no1	30	6	3	–
Cc1cc(C(=O)O)c(O)c(=O)[nH]1	44	8	9	–
O=c1c(O)ccccc1O	95	92	92	–
Cc1cc(O)c(=O)c(O)cc1C(=O)O	98	32	61	–
O=C(O)c1occc(=O)c1O	94	1	4	–
Nc1cccc(C(=O)O)c1O	0	11	7	–
CNC(=O)c1oc(C)cc(=O)c1O	22	8	6	–
Cc1cc(=O)c(O)c(C(N)=O)o1	30	5	8	–
Cc1cc(=O)c(O)c(C(=O)O)o1	96	8	12 to 13	inhibition [5]: 11%; inhibition [6]: inactive; inhibition [7]: 11%; inhibition [8]: 37%; inhibition [4]: Active; inhibition [9]: inactive; inhibition [10]: inactive
Cc1cc(=O)c(O)c(C(=O)O)n1C	21	2	1	–
N/C(=N\O)c1[nH]ccc(=O)c1O	15	83	43	–
O=C(O)c1cccc(O)c1O	15	82	15	–
Cc1nc(C(=O)O)c(O)c(=O)[nH]1	28	0	3	–
O=C(O)c1ccc2cccc(O)c2[n+]1[O-]	5	16	87	–
Oc1cccc(O)c1O [PYROGALLOL]	21	49	63	IC50 [3]: 1700 nM; pIC50 [3]: 5.8
O=C(O)c1ccc2cccnc2c1O	67	22	10	–
CNC(=O)c1cc(C)[nH]c(=O)c1O	7	5	8	–
O=c1cc[nH]c(-c2nnn[nH]2)c1O	96	7	99	–
Cc1cc(=O)c(O)c(C(=O)O)n1O	81	12	22	–
